ChEMBL document CHEMBL1156797, “Synthesis and antiplasmodial activity of new indolone N-oxide derivatives” (J Med Chem, 2010)

Tests used:
Plasmodium falciparum [1] = assay: Resistance index, ratio of IC50 for chloroquine-resistant Plasmodium falciparum FcB1 to IC50 for drug-sensitive Plasmodium falciparum 3D7; type: functional
[2] = Cytotoxicity against human MCF7 cells after 48 hrs by MTT assay; type: cell-based
[3] = Selectivity index, ratio of CC50 for human MCF7 cells to IC50 for chloroquine-resistant Plasmodium falciparum FcB1; type: functional
How it was run: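 XTT 0.5 mg/mL added for 180 min, formazan read at 450 nm, value taken from dose–response curves, two experiments in triplicate. This CC50 is divided by the FcB1 IC50 to give the index.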

[4] = Cytotoxicity against human KB cells after 72 hrs by alamar blue assay; type: cell-based
How it was run: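 KB cells were seeded at 4×10^4 cells/mL in RPMI 1640 with 10% heat-inactivated FCS and left 24 h at 37 °C, 5% CO2. A dilution series was added in triplicate for 72 h, then AlamarBlue for 2–4 h. Fluorescence was read at ex 530/em 585 nm, with podophyllotoxin as positive control and values from curve fitting.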

Plasmodium falciparum [5] = assay: Resistance index, ratio of IC50 for chloroquine-resistant Plasmodium falciparum K1 to IC50 for drug-sensitive Plasmodium falciparum 3D7; type: functional
Plasmodium falciparum [6] = assay: Antimalarial activity against drug-sensitive Plasmodium falciparum 3D7 assessed as [3H]hypoxanthine incorporation by scintillation counting; type: functional, organism-based
Plasmodium falciparum [7] = assay: Antimalarial activity against Plasmodium falciparum K1 assessed as [3H]hypoxanthine incorporation by scintillation counting; type: functional, organism-based
[8] = Selectivity index, ratio of CC50 for human KB cells to IC50 for drug-sensitive Plasmodium falciparum 3D7; type: functional
How it was run: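 The 3D7 value came from [3H]hypoxanthine incorporation: synchronized culture at 0.5% parasitaemia, 2.5% hematocrit, Albumax-supplemented medium, 2-fold dilutions from 100 to 0.05 μM in triplicate, label added at 24 h and harvested at 48 h.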

Plasmodium falciparum [9] = assay: Antimalarial activity against chloroquine-resistant Plasmodium falciparum FcB1 assessed as [3H]hypoxanthine incorporation after 48 hrs by beta-counter; type: functional, organism-based; settings: FcB1/Columbia
How it was run: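 Primary assay (Toulouse) on FcB1 cultured in RPMI with 25 mM HEPES and 10% human serum, O RBCs. Serial dilutions in triplicate, 2% parasitaemia, 2% haematocrit, 48 h at 37 °C, 5% CO2. [3H]-hypoxanthine added at 24 h, freeze-thaw harvest, β-counting. IC50 by linear regression on the linear segment of the semilog inhibition curve. Three independent repeats.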

Plasmodium berghei [10] = assay: Antimalarial activity against Plasmodium berghei ANKA infected Swiss mice (Mus musculus) assessed as reduction in parasitemia at 30 mg/kg, intraperitoneally after 3 days measured on day 4; type: functional; parameters: scale not given: the % may be the effect or the level left; settings: route intraperitoneal
How it was run: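 P. berghei ANKA in male Swiss outbred CD-1 mice (20 g), kept specific pathogen-free. Infection was iv with 2×10^6 infected red cells on day 0, then mice were randomized into groups of five per dose. Compound was given ip in 0.05% Tween 80. Parasitaemia was read from Giemsa-stained blood films on day 4 and expressed as % inhibition from group arithmetic mean parasitaemia versus the untreated group.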

[11] = Metabolic stability in CD1 mouse liver microsomes assessed as half life; type: ADME, Microsome
Plasmodium berghei [12] = assay: Antimalarial activity against Plasmodium berghei ANKA infected Swiss mice (Mus musculus) assessed as reduction in parasitemia at 30 mg/kg, perorally after 3 days measured on day 4; type: functional; parameters: scale not given: the % may be the effect or the level left; settings: route oral
How it was run: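 Male Swiss outbred CD-1 mice (20 g) were infected iv with 2×10^6 P. berghei ANKA-infected red cells and put in groups of five per dose. Dosing was by oral gavage in suspending vehicle (0.5% Na carboxymethylcellulose, 0.5% benzyl alcohol, 0.4% Tween 80, 0.9% NaCl), starting 3 h postinfection, then once daily on days 1–3. Day-4 Giemsa films; % inhibition against untreated mean parasitaemia.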

[13] = Inhibition of beta-hematin formation assessed as biocrystallization by UV-visible assay; type: functional
Plasmodium berghei [14] = assay: Antimalarial activity against Plasmodium berghei NK65 infected Swiss mice (Mus musculus) assessed as reduction in parasitemia at 48 mg/kg, intraperitoneally after 3 days measured on day 4; parameters: scale not given: the % may be the effect or the level left; settings: route intraperitoneal
Mus musculus = assay: Toxicity in Swiss mouse at 140 mg/kg, ip; type: organism-based; parameters: dose 140 mg/kg, route intraperitoneal; settings: in vivo
Plasmodium berghei [15] = assay: Antimalarial activity against Plasmodium berghei NK65 infected Swiss mice (Mus musculus) assessed as reduction in parasitemia treated intraperitoneally for 3 days measured on day 4; settings: NK65, ip
Plasmodium berghei [16] = assay: Antimalarial activity against Plasmodium berghei NK65 infected Swiss mice (Mus musculus) assessed as reduction in parasitemia at 10 mg/kg, intraperitoneally after 3 days measured on day 4; parameters: scale not given: the % may be the effect or the level left; settings: route intraperitoneal

| SMILES | Ratio IC50 (Plasmodium falciparum [1]) | CC50 at 48 h [2] [nM] | Ratio CC50/IC50 [3] | CC50 at 72 h [4] [nM] | Ratio IC50 (Plasmodium falciparum [5]) | IC50 (Plasmodium falciparum [6]) [nM] | IC50 (Plasmodium falciparum [7]) [nM] | Ratio CC50/IC50 [8] | IC50 (Plasmodium falciparum [9]) [nM] | Activity (Plasmodium berghei [10]) [%] | half-life [11] [min] | Activity (Plasmodium berghei [12]) [%] | IC50 [13] | Activity (Plasmodium berghei [14]) [%] | Activity (Mus musculus) | ED50 (Plasmodium berghei [15]) [mg/kg] | Activity (Plasmodium berghei [16]) [%] |
| --- | --- | --- | --- | --- | --- | --- | --- | --- | --- | --- | --- | --- | --- | --- | --- | --- | --- |
| COc1ccc2c(c1)C(=O)C(c1ccc(Cl)cc1)=[N+]2[O-] | 3.4 | 21500 | 102 | 469000 | 1 | 62 | 59 | 7564 | 210 | – | – | – | – | – | – | – | – |
| COc1ccc2c(c1)C(=O)C(c1ccc(OC(C)C)cc1)=[N+]2[O-] | 0.5 | > 32100 | > 1890 | 321000 | 2.5 | 32 | 81.3 | 10031 | 17 | 30.4 | 6 | 25.1 | – | – | – | – | – |
| COc1ccc2c(c1)C(=O)C(c1ccc(C)cc1)=[N+]2[O-] | 1.9 | > 37500 | >721 | 56000 | 0.7 | 27 | 20 | 2074 | 52 | – | – | – | – | – | – | – | – |
| COc1ccc2c(c1)C(=O)C(c1ccc(Cl)c(C(F)(F)F)c1)=[N+]2[O-] | 0.7 | 13500 | 270 | < 1400 | 0.1 | 69 | 5 | <20 | 50 | – | – | – | – | – | – | – | – |
| O=C1C(c2ccccc2)=[N+]([O-])c2ccccc21 | – | 19500 | 22 | – | – | – | – | – | 889 | – | – | – | Not Active | – | – | – | – |
| O=C1C(c2ccc(Cl)c(Cl)c2)=[N+]([O-])c2ccccc21 | 1.6 | 13700 | 88 | 570000 | 0.8 | 98 | 80 | 5816 | 155 | – | – | – | – | – | – | – | – |
| COc1ccc2c(c1)C(=O)C(c1ccc(N(C)C)cc1)=[N+]2[O-] | 2.9 | 43900 | > 14600 | 338000 | – | 1.7 | – | 198823 | < 3 | 15.3 | 6 | 20.9 | – | – | – | – | – |
| CCOc1ccc(C2=[N+]([O-])c3cc4c(cc3C2=O)OCO4)cc1 | – | 51900 | 332 | – | – | – | – | – | 156 | – | – | – | Not Active | – | – | – | – |
| O=C1C(c2ccc(Cl)cc2)=[N+]([O-])c2cc3c(cc21)OCO3 | 1.3 | 15900 | 212 | 27000 | 1.5 | 58 | 88 | 450 | 75 | 62.1 | < 1 | 14.5 | – | 81 | Non-toxic | 16 | – |
| COc1ccc(C2=[N+]([O-])c3ccccc3C2=O)cc1 | 1.9 | > 39500 | >202 | 457000 | 1.2 | 101 | 124 | 4525 | 195 | 40.5 | 16 | 32.4 | – | – | – | – | – |
| CCN(CC)CCCC(C)Nc1ccnc2cc(Cl)ccc12 (stereo unspecified) [CHLOROQUINE] | – | 19400 | – | 44000 | – | – | – | – | – | – | – | – | – | – | – | 3 | 100 |
| C[C@H]1[C@H](OC(=O)CCC(=O)[O-])O[C@@H]2O[C@@]3(C)CC[C@H]4[C@H](C)CC[C@@H]1[C@@]24OO3.[Na+] [SODIUM ARESUNATE] | 1.5 | 9800 | 1633 | 36200 | 1 | 4 | 4 | 9045 | 6 | – | – | – | – | – | – | – | – |
